According to ChEMBL document CHEMBL4831535, “Reducing the Toxicity of Designer Aminoglycosides as Nonsense Mutation Readthrough Agents for Therapeutic Targets” (ACS Med Chem Lett, 2021):
Calls of active or inactive are those of the source. The calls are words filed in the database; no cut-off is given here.

Assays:
Format in all cases: cell-based
[1] = test system: Premature termination codon; experiment: Induction of read through activity at TP53 R213X mutant premature termination codon in human DMS-114 cells assessed as increase in production of full length p53 at up to 500 ug/ml measured after 48 hrs by capillary electrophoresis western analysis; conditions: dose microg/ml <=500, time 48.0 hrs
In short: (§1)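 DMS-114 cells exposed to a range of concentrations for 48 h. Full-length and truncated p53 measured by capillary electrophoresis western analysis, with vinculin as loading control. Full-length p53 expressed as a normalized percent amount.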

[2] = test system: Premature termination codon; experiment: Induction of read through activity at TP53 R213X mutant premature termination codon in human DMS-114 cells assessed as increase in production of full length p53 at 125 ug/ml measured after 48 hrs by capillary electrophoresis western analysis; conditions: dose 125.0 µg/ml; in short: as §1
[3] = test system: Premature termination codon; experiment: Induction of read through activity at TP53 R213X mutant premature termination codon in human DMS-114 cells assessed as increase in production of full length p53 at 500 ug/ml measured after 48 hrs by capillary electrophoresis western analysis relative to control; conditions: dose 500.0 µg/ml; in short: as §1
DMS-114 [4] = experiment: Cytotoxicity against human DMS-114 cells assessed as reduction in cell viability at up tp 500 ug/ml; conditions: dose 500 µg/ml
Fibroblast [5] = experiment: Cytotoxicity against human fibroblast assessed as reduction in cell viability at up to 0.5 mg/ml measured after 48 hrs by fluorescent live-cell promega ApoLive-glo multiplex assay
In short: (§2)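 Wild-type fibroblasts exposed to a range of concentrations for 48 h. Cell viability read out with the ApoLive-Glo Multiplex Assay.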

[6] = test system: Premature termination codon; experiment: Induction of read through activity at TP53 R213X mutant premature termination codon in human DMS-114 cells assessed as expression of full length p53 levels at 62 ug/ml measured after 48 hrs by capillary electrophoresis western analysis; conditions: dose 62.0 µg/ml; in short: as §1
DMS-114 [7] = experiment: Cytotoxicity against human DMS-114 cells assessed as reduction in cell viability at up to 62 ug/ml; conditions: dose <=62 µg/ml
DMS-114 [8] = experiment: Cytotoxicity against human DMS-114 cells assessed as reduction in cell viability at 125 ug/ml; conditions: dose 125 µg/ml
Fibroblast [9] = experiment: Cytotoxicity against human fibroblast assessed as reduction in cell viability at 1 mg/ml measured after 48 hrs by fluorescent live-cell promega ApoLive-glo multiplex assay relative to control; in short: as §2
[10] = test system: Premature termination codon; experiment: Induction of read through activity at TP53 R213X mutant premature termination codon in human DMS-114 cells assessed as increase in production of full length p53 at 31 to 250 ug/ml measured after 48 hrs by capillary electrophoresis western analysis; conditions: dose 31-250 µg/ml; in short: as §1

Row | SMILES | Activity [1] | Activity (DMS-114 [4]) | Activity (Fibroblast [5]) | Activity (Fibroblast [9]) [%] | other results
1 | C[C@H](N)[C@H]1O[C@@H](O[C@@H]2[C@@H](O)[C@H](N)C[C@H](N)[C@H]2O[C@H]2O[C@H]([C@@H](C)N)[C@@H](O)[C@H](O)[C@H]2O)[C@H](O)[C@@H]1O | inactive |  |  |  | 
2 | C[C@H](N)[C@H]1O[C@@H](O[C@@H]2[C@@H](O)[C@H](N)C[C@H](N)[C@H]2O[C@H]2O[C@H]([C@@H](C)O)[C@@H](O)[C@H](O)[C@H]2O)[C@H](O)[C@@H]1O |  | Non-Toxic | Non-Toxic |  | Activity [2]: Active; Activity [3]: 18%
3 | C[C@H](N)[C@H]1O[C@@H](O[C@@H]2[C@@H](O)[C@H](N)C[C@H](N)[C@@H]2O[C@H]2O[C@H]([C@@H](C)O)[C@@H](O)[C@H](O)[C@H]2N)[C@H](O)[C@@H]1O |  |  |  | 50 | Activity [6]: Active; Activity (DMS-114 [7]): Non-Toxic; Activity (DMS-114 [8]): Toxic
4 | C[C@H](N)[C@H]1O[C@@H](O[C@@H]2[C@@H](O)[C@H](N)C[C@H](N)[C@H]2O[C@H]2O[C@H]([C@H](C)O)[C@@H](O)[C@H](O)[C@H]2O)[C@H](O)[C@@H]1O | inactive | Non-Toxic |  |  | 
5 | C[C@H](N)[C@H]1O[C@@H](O[C@@H]2[C@@H](O)[C@H](N)C[C@H](N)[C@H]2O[C@H]2O[C@H]([C@H](O)CO)[C@@H](O)[C@H](O)[C@H]2O)[C@H](O)[C@@H]1O |  | Non-Toxic | Non-Toxic | 15 | Activity [10]: Active
